The source made the active and inactive calls. No cut-off for these calls is given here.
Key:
[1] = system: Rattus norvegicus; test: Delta BP refers to oral hypotensive activity of compound which is evaluated at 4 hr and 24 hr in restrained, normotensive conscious rats at a dose of 50 mg/kg; format: functional, organism-based; set-up: dose 50 mg/kg
Method in brief: (§1)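 Female Sprague-Dawley rats, normotensive, restrained in a towel. Blood pressure was read directly via chronic indwelling aortic cannulas exteriorized at the nape, before and 4 and 24 h after an oral dose suspended in carboxymethylcellulose (10 mL/kg). Values from two animals were averaged at each time; a mean change of at least 5 mmHg was taken as significant (p < 0.05).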

[2] = system: Rattus norvegicus; test: Delta BP refers to oral hypotensive activity of compound which is evaluated at 4 hr and 24 hr in restrained, normotensive conscious rats at a dose of 50 mg/kg; 0/-14; format: functional; method in brief: as §1
[3] = system: Rattus norvegicus; test: Delta BP refers to oral hypotensive activity of compound which is evaluated at 4 hr and 24 hr in restrained, normotensive conscious rats at a dose of 50 mg/kg; -17/-16; format: functional; method in brief: as §1
[4] = system: Rattus norvegicus; test: Delta BP refers to oral hypotensive activity of compound which is evaluated at 4 hr and 24 hr in restrained, normotensive conscious rats at a dose of 50 mg/kg; -15/3; format: functional; method in brief: as §1
[5] = system: Rattus norvegicus; test: Delta BP refers to oral hypotensive activity of compound which is evaluated at 4 hr and 24 hr in restrained, normotensive conscious rats at a dose of 50 mg/kg; -9/-10; format: functional; method in brief: as §1
[6] = system: Rattus norvegicus; test: Delta BP refers to oral hypotensive activity of compound which is evaluated at 4 hr and 24 hr in restrained, normotensive conscious rats at a dose of 50 mg/kg; -8/-10; format: functional; method in brief: as §1
[7] = system: Rattus norvegicus; test: Delta BP refers to oral hypotensive activity of compound which is evaluated at 4 hr and 24 hr in restrained, normotensive conscious rats at a dose of 50 mg/kg; -8/-1; format: functional; method in brief: as §1
[8] = system: Rattus norvegicus; test: Delta BP refers to oral hypotensive activity of compound which is evaluated at 4 hr and 24 hr in restrained, normotensive conscious rats at a dose of 50 mg/kg; -10/-3; format: functional; method in brief: as §1
[9] = system: Rattus norvegicus; test: Delta BP refers to oral hypotensive activity of compound which is evaluated at 4 hr and 24 hr in restrained, normotensive conscious rats at a dose of 50 mg/kg; -19/-9; format: functional; method in brief: as §1
[10] = system: Rattus norvegicus; test: Delta BP refers to oral hypotensive activity of compound which is evaluated at 4 hr and 24 hr in restrained, normotensive conscious rats at a dose of 50 mg/kg; -16/-26; format: functional; method in brief: as §1
[11] = system: Rattus norvegicus; test: Delta BP refers to oral hypotensive activity of compound which is evaluated at 4 hr and 24 hr in restrained, normotensive conscious rats at a dose of 50 mg/kg; 2/2; format: functional; method in brief: as §1
[12] = system: Rattus norvegicus; test: Delta BP refers to oral hypotensive activity of compound which is evaluated at 4 hr and 24 hr in restrained, normotensive conscious rats at a dose of 50 mg/kg; 3/2; format: functional; method in brief: as §1
[13] = system: Rattus norvegicus; test: Delta BP refers to oral hypotensive activity of compound which is evaluated at 4 hr and 24 hr in restrained, normotensive conscious rats at a dose of 50 mg/kg; -4/-2; format: functional; method in brief: as §1
[14] = system: Rattus norvegicus; test: Delta BP refers to oral hypotensive activity of compound which is evaluated at 4 hr and 24 hr in restrained, normotensive conscious rats at a dose of 50 mg/kg; -19/-21; format: functional; method in brief: as §1
[15] = system: Rattus norvegicus; test: Delta BP refers to oral hypotensive activity of compound which is evaluated at 4 hr and 24 hr in restrained, normotensive conscious rats at a dose of 50 mg/kg; -26/-21; format: functional; method in brief: as §1
[16] = system: Rattus norvegicus; test: Delta BP refers to oral hypotensive activity of compound which is evaluated at 4 hr and 24 hr in restrained, normotensive conscious rats at a dose of 15 mg/kg; -24/-5; format: functional; method in brief: as §1
[17] = system: Rattus norvegicus; test: Delta BP refers to oral hypotensive activity of compound which is evaluated at 4 hr and 24 hr in restrained, normotensive conscious rats at a dose of 50 mg/kg; -16/3; format: functional; conditions: dose 15 mg/kg, in the assay text read “dose of 15 mg/kg” for “dose of 50 mg/kg”; method in brief: as §1
[18] = system: Rattus norvegicus; test: Delta BP refers to oral hypotensive activity of compound which is evaluated at 4 hr and 24 hr in restrained, normotensive conscious rats at a dose of 50 mg/kg; -22/-25; format: functional; method in brief: as §1

COc1cc2c(cc1OC)C(C)(CCN1CCN(c3cccc(Cl)c3)CC1)OCC2 (stereo not given)
Delta blood pressure [1]: inactive

COc1cc2c(cc1OC)C(CN1CCN(c3ccc(F)cc3)CC1)OCC2 (stereo not given)
Delta blood pressure [2]: 0 mmHg

COc1cc2c(cc1OC)C(CCCN1CCN(c3ccc(Cl)cc3)CC1)(c1ccc(F)cc1)OCC2 (stereo not given)
Delta blood pressure [1]: inactive

COc1cc2c(cc1OC)C(CN1CCN(c3ccccn3)CC1)OCC2 (stereo not given)
Delta blood pressure [1]: inactive

COc1cc2c(cc1OC)C(CCN1CCN(c3ccccc3OC)CC1)OC(C)(C)C2 (stereo not given)
Delta blood pressure [3]: -17 mmHg | Delta blood pressure [4]: -15 mmHg

COc1cc2c(cc1OC)C(C)(CCN1CCN(c3ccccc3OC)CC1)OCC2 (stereo not given)
Delta blood pressure [5]: -9 mmHg

COc1cc2c(cc1OC)C(CCN1CCN(c3ccccc3OC)CC1)OCC2 (stereo not given)
Delta blood pressure [1]: inactive

COc1cc2c(cc1OC)C(C)(CCN1CCN(c3ccccn3)CC1)OCC2 (stereo not given)
Delta blood pressure [1]: inactive

COc1cc2c(cc1OC)C(CCN1CCN(c3cccc(Cl)c3)CC1)OC(C)(C)C2 (stereo not given)
Delta blood pressure [1]: inactive

COc1cc2c(cc1OC)C(C)(C)COC2CCN1CCN(c2ccccc2Cl)CC1 (stereo not given)
Delta blood pressure [1]: inactive

COc1cc2c(cc1OC)C(C)(CCN1CCN(c3ccc(Cl)cc3)CC1)OCC2 (stereo not given)
Delta blood pressure [6]: -8 mmHg

COc1cc2c(cc1OC)C(C)(CCCN1CCN(c3cccc(C(F)(F)F)c3)CC1)OCC2 (stereo not given)
Delta blood pressure [1]: inactive

COc1cc2c(cc1OC)C(C)(CCCN1CCN(c3ccc(Cl)cc3)CC1)OCC2 (stereo not given)
Delta blood pressure [7]: -8 mmHg

COc1cc2c(cc1OC)C(C)(CCCN1CCN(c3ccc(F)cc3)CC1)OCC2 (stereo not given)
Delta blood pressure [8]: -10 mmHg

COc1cc2c(cc1OC)C(CCN1CCN(c3ccccc3C)CC1)OCC2 (stereo not given)
Delta blood pressure [9]: -19 mmHg

COc1cc2c(cc1OC)C(CCCN1CCN(c3ccccc3C)CC1)(c1ccc(F)cc1)OCC2 (stereo not given)
Delta blood pressure [1]: inactive

COc1cc2c(cc1OC)C(CCN1CCN(c3ccccc3)CC1)OC(C)(C)C2 (stereo not given)
Delta blood pressure [1]: inactive

COc1cc2c(cc1OC)C(C)(CCN1CCN(c3ccc(F)cc3)CC1)OCC2 (stereo not given)
Delta blood pressure [10]: -16 mmHg

COc1cc2c(cc1OC)C(C)(CCN1CCN(c3cccc(C(F)(F)F)c3)CC1)OCC2 (stereo not given)
Delta blood pressure [1]: inactive

COc1cc2c(cc1OC)C(CN1CCN(c3cccc(C(F)(F)F)c3)CC1)OCC2 (stereo not given)
Delta blood pressure [11]: 2 mmHg

COc1cc2c(cc1OC)C(CCN1CCN(c3ccccc3Cl)CC1)OCC2 (stereo not given)
Delta blood pressure [12]: 3 mmHg

COc1cc2c(cc1OC)C(C)(CCCN1CCN(c3ccccc3)CC1)OCC2 (stereo not given)
Delta blood pressure [13]: -4 mmHg

COc1cc2c(cc1OC)C(C)(CCCN1CCN(c3cccc(Cl)c3)CC1)OCC2 (stereo not given)
Delta blood pressure [1]: inactive

COc1cc2c(cc1OC)C(C)(CCN1CCN(c3ccccc3C)CC1)OCC2 (stereo not given)
Delta blood pressure [1]: inactive

COc1cc2c(cc1OC)C(CCN1CCN(c3ccc(Cl)cc3)CC1)OCC2 (stereo not given)
Delta blood pressure [14]: -19 mmHg

COc1cc2c(cc1OC)C(C)(CCCN1CCN(c3ccccc3C)CC1)OCC2 (stereo not given)
Delta blood pressure [15]: -26 mmHg | Delta blood pressure [16]: -24 mmHg

COc1cc2c(cc1OC)C(CCCN1CCN(c3ccc(F)cc3)CC1)(c1ccc(F)cc1)OCC2 (stereo not given)
Delta blood pressure [17]: -16 mmHg | Delta blood pressure [18]: -22 mmHg
